This is an account of results in ChEMBL document CHEMBL4387720, “Lead generation of 1,2-dithiolanes as exon 19 and exon 21 mutant EGFR tyrosine kinase inhibitors” (Bioorg Med Chem Lett, 2019).

One may read the Kd as a measure of binding affinity in units of concentration. By inhibition is commonly meant the drop in the measured response relative to a control, in per cent. Read a low inhibition as little suppression. Broadly, the IC50 is the point on the concentration scale where inhibition reaches its midpoint. The low end stands for greater potency in that assay, the high end for weaker potency in that assay. By GI50 is commonly meant the concentration giving 50% growth inhibition. Low readings indicate greater sensitivity of the cells, high ones lower sensitivity of the cells. A word on the half-life: it is the time needed for the level to fall by half in the phase considered. A higher half-life goes with slow decline.

Where only a bound is given, the exact number is not on record here.

Data set [1] has as its target Epidermal growth factor receptor (Homo sapiens, UniProt P00533, L747-T751DEL). As to the kind of experiment: Binding affinity to human partial length EGFR L747-T751del/Sins mutant expressed in bacterial expression system by KinomeScan assay. Summed up:
(§1)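 Competition binding against an immobilized active-site-directed ligand. Bound kinase is quantified by qPCR of its DNA tag. Kd values come from duplicate 11-point dose-response curves.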

Data set [2] has as its target Tyrosine-protein kinase ITK/TSK (Homo sapiens) (UniProt Q08881). As to the kind of experiment: Inhibition of probe binding to ITK (unknown origin) using rabbit reticulate lysate system at 250 nM after 1 hr by luminescence assay relative to control.
Data set [3] deals with NCI-H322M. Nature of the data set: Cytotoxicity against human NCI-H322M cells assessed as reduction in measured protein incubated for 48 hrs by SRB assay. It is filed as functional. As to conditions: read-out: LC50 (the source's name). In short, it runs like this: (§2)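 Tested in the NCI-60 panel with a five-dose response curve, each value the mean of 2 experiments.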
For a further data set, the target named is Cytochrome P450 2C9 (Homo sapiens, UniProt P11712). Nature of the data set: Inhibition of CYP2C9 (unknown origin). Format: ADME.
Another data set relates to A549. Nature of the data set: Therapeutic index, ratio of LC50 for human A549 cells to GI50 for human A549 cells. It is filed as functional. In short, it runs like this:
(§3)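 NCI-60 panel cell growth assay. Five-point dose-response curves; each value is the average of 2 experiments. […] Therapeutic index is calculated as LC50/GI50.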

Data set [4] has as its target Epidermal growth factor receptor (Homo sapiens, UniProt P00533, L858R). Nature of the data set: Binding affinity to human partial length EGFR L858R mutant (R669 to V1011 residues) expressed in bacterial expression system by kinomescan assay. In short, it runs like this:
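Competition binding against an immobilized active-site-directed ligand; bound kinase quantified by qPCR of its DNA tag. Kd taken from duplicate 11-point dose-response curves.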

Data set [5] has as its system NCI-H322M. As to the kind of experiment: cells. It is filed as functional. The note with it: Homo sapiens, 48 h.
Data set [6] concerns NCI-H460. As to the kind of experiment: Therapeutic index, ratio of LC50 for human NCI-H460 cells to GI50 for human NCI-H460 cells. Format: functional. Summed up:
as §3

Data set [7] in a line: Half life in human S9 fraction. It is filed as ADME, subcellular.
For data set [8], the target named is Epidermal growth factor receptor (Homo sapiens, UniProt P00533, L861Q). As to the kind of experiment: Binding affinity to human partial length EGFR L861Q mutant (R669 to V1011 residues) expressed in bacterial expression system by KinomeScan assay. Summed up: as §1
In data set [9] the test system is NCI-H460. As to the kind of experiment: Cytotoxicity against human NCI-H460 cells assessed as reduction in measured protein incubated for 48 hrs by SRB assay. It is filed as functional. As to conditions: NCI-H460, 48 h, read-out: LC50 (the source's name). In short, it runs like this: as §2
Another data set concerns the target Cytochrome P450 2B6 (Homo sapiens, UniProt P20813). Nature of the data set: Inhibition of CYP2B6 (unknown origin). It is filed as ADME.
Data set [10] in a line: Half life in rat liver microsomes. It is filed as ADME, Microsome. For orientation: Liver microsomes are vesicles of endoplasmic reticulum, rich in cytochrome P450 enzymes.
Data set [11] in a line: Half life in human liver microsomes. Format: ADME, Microsome.

Sequence of Cytochrome P450 2B6 (P20813 whole entry): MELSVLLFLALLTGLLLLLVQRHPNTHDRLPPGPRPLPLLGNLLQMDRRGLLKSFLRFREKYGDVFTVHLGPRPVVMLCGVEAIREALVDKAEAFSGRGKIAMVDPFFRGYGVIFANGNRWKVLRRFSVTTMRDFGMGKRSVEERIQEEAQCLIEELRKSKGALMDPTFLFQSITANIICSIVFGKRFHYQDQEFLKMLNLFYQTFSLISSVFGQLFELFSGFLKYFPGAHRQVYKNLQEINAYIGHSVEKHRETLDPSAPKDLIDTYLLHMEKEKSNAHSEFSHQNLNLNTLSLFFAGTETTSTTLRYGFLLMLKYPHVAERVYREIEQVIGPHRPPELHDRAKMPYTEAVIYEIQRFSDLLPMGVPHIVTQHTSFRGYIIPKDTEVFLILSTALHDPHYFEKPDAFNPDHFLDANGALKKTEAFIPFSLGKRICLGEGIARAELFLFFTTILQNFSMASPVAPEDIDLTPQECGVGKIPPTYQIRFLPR
Sequence of Epidermal growth factor receptor (Homo sapiens, UniProt P00533, L747-T751DEL) (P00533 whole entry L747-T751del, looked up): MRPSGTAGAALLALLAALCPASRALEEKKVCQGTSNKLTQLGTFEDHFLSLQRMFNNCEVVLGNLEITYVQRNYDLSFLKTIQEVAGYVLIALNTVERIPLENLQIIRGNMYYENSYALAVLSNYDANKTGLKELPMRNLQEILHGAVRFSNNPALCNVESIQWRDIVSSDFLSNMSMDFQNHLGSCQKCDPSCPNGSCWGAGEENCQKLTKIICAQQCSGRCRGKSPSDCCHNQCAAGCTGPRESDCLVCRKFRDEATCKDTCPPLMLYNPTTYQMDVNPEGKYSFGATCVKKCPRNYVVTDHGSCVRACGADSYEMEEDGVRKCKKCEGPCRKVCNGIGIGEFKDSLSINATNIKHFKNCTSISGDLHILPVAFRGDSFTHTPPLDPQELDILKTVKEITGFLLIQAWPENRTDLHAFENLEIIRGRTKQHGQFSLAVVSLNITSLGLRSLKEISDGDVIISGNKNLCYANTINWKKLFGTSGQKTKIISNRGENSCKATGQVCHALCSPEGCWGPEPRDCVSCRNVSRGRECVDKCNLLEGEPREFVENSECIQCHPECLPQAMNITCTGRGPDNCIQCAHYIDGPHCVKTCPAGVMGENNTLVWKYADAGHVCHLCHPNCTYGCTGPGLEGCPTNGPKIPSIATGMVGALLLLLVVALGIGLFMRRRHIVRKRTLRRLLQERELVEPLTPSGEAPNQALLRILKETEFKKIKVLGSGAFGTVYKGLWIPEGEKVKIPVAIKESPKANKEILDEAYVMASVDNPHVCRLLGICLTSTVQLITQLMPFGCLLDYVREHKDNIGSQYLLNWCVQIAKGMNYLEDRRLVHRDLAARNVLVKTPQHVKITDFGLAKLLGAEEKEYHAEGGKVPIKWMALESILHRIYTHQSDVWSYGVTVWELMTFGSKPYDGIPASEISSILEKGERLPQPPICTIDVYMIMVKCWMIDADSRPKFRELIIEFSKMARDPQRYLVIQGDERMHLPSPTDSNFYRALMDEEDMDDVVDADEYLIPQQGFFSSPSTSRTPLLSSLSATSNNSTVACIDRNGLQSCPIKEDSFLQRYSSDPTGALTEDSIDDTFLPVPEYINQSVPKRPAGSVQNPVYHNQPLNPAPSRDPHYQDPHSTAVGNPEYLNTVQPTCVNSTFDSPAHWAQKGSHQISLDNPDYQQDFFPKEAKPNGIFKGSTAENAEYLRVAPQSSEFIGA
Sequence of Epidermal growth factor receptor (Homo sapiens, UniProt P00533, L858R) (P00533 25-1210 L858R limits assumed): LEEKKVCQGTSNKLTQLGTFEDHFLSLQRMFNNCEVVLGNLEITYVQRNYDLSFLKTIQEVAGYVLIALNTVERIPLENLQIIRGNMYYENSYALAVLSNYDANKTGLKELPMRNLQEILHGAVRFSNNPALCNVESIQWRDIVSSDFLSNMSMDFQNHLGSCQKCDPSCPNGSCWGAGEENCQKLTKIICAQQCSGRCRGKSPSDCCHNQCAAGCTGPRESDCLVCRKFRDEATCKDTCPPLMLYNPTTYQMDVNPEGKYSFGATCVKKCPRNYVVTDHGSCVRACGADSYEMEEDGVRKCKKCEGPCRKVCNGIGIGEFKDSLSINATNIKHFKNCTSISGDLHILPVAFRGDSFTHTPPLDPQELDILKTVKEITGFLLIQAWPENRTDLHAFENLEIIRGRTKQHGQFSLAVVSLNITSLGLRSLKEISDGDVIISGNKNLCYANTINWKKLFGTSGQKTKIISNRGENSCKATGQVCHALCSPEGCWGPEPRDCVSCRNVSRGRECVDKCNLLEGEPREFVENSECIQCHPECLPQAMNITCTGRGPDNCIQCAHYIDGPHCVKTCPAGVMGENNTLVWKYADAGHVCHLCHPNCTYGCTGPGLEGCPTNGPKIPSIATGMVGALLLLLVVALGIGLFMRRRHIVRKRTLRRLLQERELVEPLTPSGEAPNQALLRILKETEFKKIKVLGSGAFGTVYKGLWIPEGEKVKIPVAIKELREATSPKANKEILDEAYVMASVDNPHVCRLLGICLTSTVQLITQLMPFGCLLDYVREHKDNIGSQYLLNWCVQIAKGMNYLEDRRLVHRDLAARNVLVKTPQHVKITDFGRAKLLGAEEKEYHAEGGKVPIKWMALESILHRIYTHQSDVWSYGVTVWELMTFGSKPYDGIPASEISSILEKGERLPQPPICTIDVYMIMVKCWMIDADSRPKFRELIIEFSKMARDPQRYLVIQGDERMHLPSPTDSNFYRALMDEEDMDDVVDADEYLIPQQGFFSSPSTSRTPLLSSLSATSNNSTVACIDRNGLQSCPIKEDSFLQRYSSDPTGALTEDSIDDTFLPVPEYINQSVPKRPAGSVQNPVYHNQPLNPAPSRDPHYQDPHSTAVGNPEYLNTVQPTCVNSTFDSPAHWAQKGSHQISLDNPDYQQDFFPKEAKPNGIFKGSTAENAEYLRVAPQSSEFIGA
Sequence of Tyrosine-protein kinase ITK/TSK (Homo sapiens) (Q08881 whole entry): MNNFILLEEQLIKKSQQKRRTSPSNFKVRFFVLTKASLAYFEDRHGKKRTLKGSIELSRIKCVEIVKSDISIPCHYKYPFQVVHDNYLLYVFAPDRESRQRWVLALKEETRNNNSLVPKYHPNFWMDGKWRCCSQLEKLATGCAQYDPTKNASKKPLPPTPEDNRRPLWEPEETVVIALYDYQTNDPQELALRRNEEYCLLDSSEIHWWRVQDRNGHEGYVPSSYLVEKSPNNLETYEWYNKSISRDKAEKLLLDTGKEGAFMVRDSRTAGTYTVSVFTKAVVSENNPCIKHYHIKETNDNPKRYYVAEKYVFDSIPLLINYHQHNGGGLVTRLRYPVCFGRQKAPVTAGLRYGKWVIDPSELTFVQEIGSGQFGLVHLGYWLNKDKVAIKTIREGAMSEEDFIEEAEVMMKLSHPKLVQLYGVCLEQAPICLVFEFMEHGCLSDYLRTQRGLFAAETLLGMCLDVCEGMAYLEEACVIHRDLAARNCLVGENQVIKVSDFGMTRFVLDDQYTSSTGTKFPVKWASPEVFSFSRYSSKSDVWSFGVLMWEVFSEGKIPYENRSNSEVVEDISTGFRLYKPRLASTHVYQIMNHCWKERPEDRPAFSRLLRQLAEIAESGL
Sequence of Cytochrome P450 2C9 (P11712 whole entry): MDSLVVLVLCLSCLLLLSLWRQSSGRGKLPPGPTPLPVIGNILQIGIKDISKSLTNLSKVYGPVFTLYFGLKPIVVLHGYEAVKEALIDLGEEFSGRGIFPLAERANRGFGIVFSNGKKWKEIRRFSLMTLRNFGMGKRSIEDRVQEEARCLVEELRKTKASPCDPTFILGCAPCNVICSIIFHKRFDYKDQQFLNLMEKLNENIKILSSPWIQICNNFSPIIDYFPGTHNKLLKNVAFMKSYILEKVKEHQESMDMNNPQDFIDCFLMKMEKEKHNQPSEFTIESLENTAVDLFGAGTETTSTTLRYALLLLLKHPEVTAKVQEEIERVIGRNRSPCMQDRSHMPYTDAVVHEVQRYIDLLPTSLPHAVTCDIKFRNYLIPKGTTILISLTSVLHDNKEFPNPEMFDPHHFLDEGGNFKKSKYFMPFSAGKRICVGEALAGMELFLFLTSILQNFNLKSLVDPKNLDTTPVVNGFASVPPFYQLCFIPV

Take `CCOc1cc2ncc(C#N)c(Nc3ccc(OCc4cccc(F)c4)c(Cl)c3)c2cc1NC(=O)CC1CCSS1` (centres undefined): the Kd in data set [1] amounted to 0.013 µM; in data set [4], 0.0096 µM; in data set [8], 0.0048 µM. In data set [2], this compound came in with an inhibition of 0%. Further, the CC50 in the data set on NCI-H322M [3] is more than 25 µM; with NCI-H460 [9], 1.95 µM. In addition, the concentration for half-maximal inhibition (IC50) at Cytochrome P450 2C9 and against Cytochrome P450 2B6 was more than 50 µM in each case. Besides, the TI worked out at 6.2 in the data set on A549 and 4.1 in the data set on NCI-H460 [6]. For the same compound, it took 0.6 µM to inhibit growth in the data set with NCI-H322M [5] by half (GI50). For the same compound, the half-life in [7] was found to be 1 h; in [10] it was 0.955 h; in data set [11], 1.43 h.
